Source: ChEMBL document CHEMBL6087468, “TKK130 is a 3-Hydroxy-Propanamidine (HPA) with Potent Antimalarial In Vivo Activity and a High Barrier to Resistance” (J Med Chem, 2025)
pIC50: −log10 of the molar value. Calls of active or inactive are those of the source. The rule behind the calls is not given here.

How the values were obtained:
[1] = Chemical stability of the compound in aqueous buffer at pH 7.4; format: physicochemical
Method in brief: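 Stability tested in aqueous phosphate buffer, pH 7.4, at room temperature over 24 h, n = 3.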

[2] = Cytotoxicity against human HepG2 cells assessed as cell viability measured after 24 hrs by neutral red assay; format: toxicity, cell-based
[3] = Cytotoxicity against human HeLa cells assessed as cell viability measured after 24 hrs by neutral red assay; format: toxicity, cell-based
[4] = tested on: Plasmodium falciparum; assay: Antimalarial activity against chloroquine, sulfadoxine, and pyrimethamine-resistant Plasmodium falciparum Dd2 infected in erythrocyte assessed as reduction in number of viable parasites at 10 times IC50 concentration treated for 24 hrs followed by allowed to recover in drug-free medium for 28 days by HRP2-ELISA analysis; format: functional, organism-based
[5] = tested on: Plasmodium falciparum; assay: Antimalarial activity against chloroquine, sulfadoxine, and pyrimethamine-resistant Plasmodium falciparum Dd2 infected in erythrocyte assessed as reduction in number of viable parasites at 10 times IC50 concentration treated for 120 hrs followed by allowed to recover in drug-free medium for 28 days by HRP2-ELISA analysis; format: functional, organism-based
[6] = tested on: Plasmodium falciparum; assay: Induction of resistance development in Plasmodium falciparum Dd2 Pol delta at 2 x 10^9 initial inoculum per flask at 9 nM measured on day 4 by single-step selection assay; format: functional, organism-based
[7] = tested on: Plasmodium falciparum; assay: Induction of resistance development in Plasmodium falciparum Dd2 Pol delta at 2 x 10^7 initial inoculum per flask measured on day 16 by single-step selection assay; format: functional, organism-based
[8] = tested on: Hemozoin; assay: Inhibition of beta-hematin formation assessed as formation of bis-pyridyl heme complex incubated for 4 to 5 hrs by Nonidet-40 based plate reader assay
[9] = Plasma stability at 37 °C measured as remaining drug at 24 hrs sampled in triplicate (concentration 25 ng/mL 2 (TKK130)); format: ADME, cell-free; details: human, at 25 ng/mL, read-out: Stability
Method in brief: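 Fresh EDTA human plasma warmed to 37 °C, spiked to 25 ng/mL (0.5% methanol final), split into three fractions, shaken at 37 °C. Samples at 0, 2, 4, 6, 24, 48 h precipitated with ice-cold acetonitrile containing internal standard; LC–MS/MS. Recovery = analyte/IS area ratio relative to 0 h; triplicate.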

[10] = Metabolic stability in human liver microsomes assessed as intrinsic clearance at 50 ug/ml measured up to 60 mins; format: ADME, Microsome; details: microsomes, 1 h, dose 50 µg/ml
Method in brief: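 Pooled human liver microsomes (150 donors) in 0.1 M potassium phosphate buffer pH 7.4, cosolvent method, analyte at 1 μM final; reactions stopped with ice-cold acetonitrile at 0, 15, 30, 45, 60 min; LC–MS/MS. Clint from ke (negative slope of ln peak-area ratio vs time) via t1/2 = ln2/ke; triplicate; no-cofactor negative control and blank run.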

[11] = Microsomal binding in human liver microsomes assessed as unbound fraction […] by Equilibrium dialysis; format: ADME, Microsome
Method in brief: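 Equilibrium dialysis across 6 kDa regenerated cellulose membrane: donor 1 μM analyte in 0.5 mg/mL pooled HLMs in 0.1 M potassium phosphate buffer, acceptor 0.9% saline, 24 h at 37 °C. Donor diluted 1:20 in 4% BSA, acetonitrile precipitation, LC–MS/MS against matrix calibration curves; fraction bound from volume-corrected equation, unbound = 1 − bound; triplicate.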

[12] = Plasma protein binding in plasma (unknown origin) at 25 ng/ml measured after 24 hrs by standard equilibrium dialysis assay; format: ADME, cell-free; details: read-out: PPB (converted)
Method in brief: (§1)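 Standard equilibrium dialysis (6 kDa regenerated cellulose membrane): donor plasma spiked at 25 ng/mL, acceptor 0.9% saline, 24 h at 37 °C. Acetonitrile precipitation of plasma, methanol added to acceptor; LC–MS/MS with calibration curves in each medium; fraction bound corrected for volume shift; triplicate; itraconazole reference.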

[13] = Plasma protein binding in plasma (unknown origin) at 25 ng/ml measured after 24 hrs by dilution method; format: ADME, cell-free
Method in brief: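 Equilibrium dialysis with donor plasma diluted 1:10 or 1:20 in 0.9% saline, spiked at 25 ng/mL, against 0.9% saline acceptor for 24 h at 37 °C. Concentrations by LC–MS/MS against diluted-plasma calibration curves; unbound fraction (acceptor/donor) back-calculated to undiluted plasma; triplicate; itraconazole reference.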

[14] = Unbound drug concentration in plasma (unknown origin) at 25 ng/ml measured after 24 hrs by standard equilibrium dialysis assay; format: ADME, cell-free; method in brief: as §1
[15] = tested on: Plasmodium falciparum; assay: Antimalarial activity against Plasmodium falciparum Dd2 ELQ300 harboring PfcytB-mutant infected in human erythrocytes assessed as inhibition of parasite growth measured after 72 hrs incubation by [3H]hypoxanthine incorporation assay; format: functional, organism-based; details: Dd2 ELQ300, Erythrocyte
Method in brief: (§2)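 Dd2 parent line, and mutants made from it by gene editing or drug selection. Growth inhibition measured by the 72 h [3H]hypoxanthine incorporation assay at Swiss TPH. Values are means of 2 independent biological replicates.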

[16] = tested on: Plasmodium falciparum; assay: Antimalarial activity against Plasmodium falciparum Dd2 SJ557733 harboring Pfatp4-mutant infected in human erythrocytes assessed as inhibition of parasite growth measured after 72 hrs incubation by [3H]hypoxanthine incorporation assay; format: functional, organism-based; details: Dd2 SJ557733, Erythrocyte; method in brief: as §2
[17] = target: Voltage-gated inwardly rectifying potassium channel KCNH2 (Homo sapiens, UniProt Q12809); assay: Inhibition of hERG by fluorescence polarization assay; format: toxicity
[18] = tested on: Plasmodium berghei; assay: In vivo antiplasmodial activity against Plasmodium berghei infected mouse model assessed as parasitemia suppression in blood at 30 mg/kg, po treated 4 times measured at 96 hrs post infection by fluorescence-activated cell sorting (FACS) analysis; format: functional
[19] = tested on: Plasmodium berghei; assay: In vivo antiplasmodial activity against Plasmodium berghei infected mouse model assessed as mean survival time at 30 mg/kg, po treated 4 times measured at 96 hrs post infection by fluorescence-activated cell sorting (FACS) analysis (reference value: 4 days); format: functional
[20] = tested on: Plasmodium berghei; assay: In vivo antiplasmodial activity against Plasmodium berghei infected mouse model assessed as mean survival time at 50 mg/kg, po treated 4 times measured at 96 hrs post infection by fluorescence-activated cell sorting (FACS) analysis (reference value: 4 days); format: functional
[21] = tested on: Plasmodium berghei; assay: In vivo antiplasmodial activity against Plasmodium berghei infected mouse model assessed as curation rate at 30 mg/kg, po treated 4 times measured at 96 hrs post infection by fluorescence-activated cell sorting (FACS) analysis; format: functional
[22] = Cmax in mouse infected with Plasmodium berghei at 3 mg/kg, po; format: ADME, organism-based; details: in vivo
Method in brief: (§3)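 Single oral dose to P. berghei-infected mice, 2 mice per dose group. Blood sampled at 1, 4 and 24 h post-dose as dried blood spots, plus a blank "0 h" reading. Spots diluted 1:5 (3, 10 mg/kg) or 1:10 (30 mg/kg), then quantified by LC–MS/MS against a whole-blood calibration of 1.56–800 ng/mL with QCs at three levels.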

[23] = Tmax in mouse infected with Plasmodium berghei at 3 mg/kg, po; format: ADME, organism-based; details: in vivo
Method in brief: (§4)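 Infected mice (n = 2 per dose) given a single oral dose of 3, 10 or 30 mg/kg; blood sampled as dried blood spots at 1, 4 and 24 h post-dose, diluted before LC–MS analysis against whole-blood dried-spot calibration (1.56–800 ng/mL) with QCs; tmax from concentration–time profiles.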

[24] = Tmax in mouse infected with Plasmodium berghei at 30 mg/kg, po; format: ADME, organism-based; details: in vivo; method in brief: as §4
[25] = AUC (0 to t) in mouse infected with Plasmodium berghei at 3 mg/kg, po; format: ADME, organism-based; details: in vivo; method in brief: as §3
[26] = AUC (0 to t) in mouse infected with Plasmodium berghei at 10 mg/kg, po; format: ADME, organism-based; details: in vivo; method in brief: as §3

Chain of Voltage-gated inwardly rectifying potassium channel KCNH2 (Q12809 whole entry): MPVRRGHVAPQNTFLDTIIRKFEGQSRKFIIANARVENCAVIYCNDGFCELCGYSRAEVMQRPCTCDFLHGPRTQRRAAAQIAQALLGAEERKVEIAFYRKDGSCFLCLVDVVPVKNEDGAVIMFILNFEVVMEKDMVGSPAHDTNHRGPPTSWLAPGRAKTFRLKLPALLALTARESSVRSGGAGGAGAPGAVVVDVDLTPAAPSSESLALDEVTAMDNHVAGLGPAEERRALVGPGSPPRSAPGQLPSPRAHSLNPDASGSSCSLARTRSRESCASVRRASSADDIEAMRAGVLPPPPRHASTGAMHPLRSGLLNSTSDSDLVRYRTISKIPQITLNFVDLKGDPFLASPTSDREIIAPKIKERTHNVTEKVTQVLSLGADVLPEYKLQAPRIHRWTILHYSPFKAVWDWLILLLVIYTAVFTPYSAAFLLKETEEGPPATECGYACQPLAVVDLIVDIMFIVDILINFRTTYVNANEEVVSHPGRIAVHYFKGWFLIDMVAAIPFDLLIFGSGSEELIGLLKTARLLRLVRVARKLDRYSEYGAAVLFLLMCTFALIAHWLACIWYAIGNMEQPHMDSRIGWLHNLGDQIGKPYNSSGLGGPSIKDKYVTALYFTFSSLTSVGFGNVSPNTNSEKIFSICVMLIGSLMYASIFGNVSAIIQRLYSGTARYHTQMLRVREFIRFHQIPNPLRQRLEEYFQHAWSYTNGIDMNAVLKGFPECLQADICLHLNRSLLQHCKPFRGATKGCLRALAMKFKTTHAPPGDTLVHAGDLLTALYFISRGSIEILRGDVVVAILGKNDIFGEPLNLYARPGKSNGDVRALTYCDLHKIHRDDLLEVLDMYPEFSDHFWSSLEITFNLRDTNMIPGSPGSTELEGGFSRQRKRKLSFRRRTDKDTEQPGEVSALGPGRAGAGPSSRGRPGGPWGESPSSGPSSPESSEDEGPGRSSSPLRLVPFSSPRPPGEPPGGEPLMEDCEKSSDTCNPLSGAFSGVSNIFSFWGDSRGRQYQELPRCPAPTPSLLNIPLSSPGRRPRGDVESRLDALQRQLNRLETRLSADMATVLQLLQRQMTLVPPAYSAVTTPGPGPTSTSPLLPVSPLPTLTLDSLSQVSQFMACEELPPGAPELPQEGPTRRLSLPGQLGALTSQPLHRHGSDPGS

Cl.N=C(CC(O)c1cc2c(F)cc(F)cc2c2cc(C(F)(F)F)ccc12)Nc1ccc(F)cc1 (stereo unspecified)
Stability [1]: > 90% | IC50 at 24 h [2]: 20 µM | IC50 at 24 h [3]: 89.3 µM | Activity [4]: Active; Compound Exhibited Fast-Acting Than Dihydroartemisinin | Activity [5]: Active | Activity [6]: Active; No Subsequent Parasite Growth Observed | Activity [7]: inactive | pIC50 [8]: 5.03 | remaining at 24 h, 25 ng/mL [9]: 76.4% | CLint [10]: 1.8 µL/min/mg | Activity [11]: 2.6% | fraction unbound at 24 h, 25 ng/ml [12]: < 0.002 | fraction unbound at 24 h, 25 ng/ml [13]: 0.004 | Cp(f) [14]: 0.2% | pIC50 [15]: 7.85 | pIC50 [16]: 7.96 | pIC50 [17]: 6.52 | Activity [18]: 99.8% | MSD [19]: 30 days | MSD [20]: 30 days | Activity [21]: 100% | Cmax [22]: 216 ng/mL | Tmax [23]: 4 h | Tmax [24]: 4 h | AUC(0-t) [25]: 3770 ng·h/mL | AUC(0-t) [26]: 11600 ng·h/mL
